In ChEMBL document CHEMBL4346661, “Design, synthesis and evaluation of novel diaryl-1,5-diazoles derivatives bearing morpholine as potent dual COX-2/5-LOX inhibitors and antitumor agents” (Eur J Med Chem, 2019):
pIC50: −log10 of the molar value.

Assays:
[1] = system: B16-F10; experiment: Induction of cell cycle arrest in mouse B16F10 cells assessed as increase in cell accumulation at G2 phase at incubated for 48 hrs by propidium iodide staining-based flow cytometric analysis; type: functional
[2] = system: A549; experiment: Antiproliferative activity against human A549 cells incubated for 48 hrs by MTT assay; type: functional, cell-based; conditions: A549, 48 h
Method in brief: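 MTT assay on F10 (murine melanoma), HeLa, A549, MCF-7 and 293T (human renal epithelium) cells. IC50 given as mean ± SD of three independent experiments.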

[3] = species on record: Homo sapiens; experiment: Selectivity index, ratio of IC50 for COX1 (unknown origin) to IC50 for COX2 (unknown origin)
Method in brief: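 Ratio of COX-1 IC50 to COX-2 IC50, from human COX-1 and human COX-2 inhibitor screening assay kits. Each IC50 is the concentration giving 50% enzyme inhibition, taken as the mean of four determinations.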

[4] = system: B16-F10; experiment: Induction of apoptosis in mouse B16F10 cells assessed as viable cells at 25 uM incubated for 48 hrs in presence of apoptosis inhibitor z-VAD-fmk by Annexin-V-FITC/propidium iodide staining-based flow cytometric analysis (reference value: 92.5%); type: functional; conditions: B16-F10, 48 h, read-out: Activity
[5] = system: B16-F10; experiment: Induction of apoptosis in mouse B16F10 cells assessed as late apoptosis cells at 25 uM incubated for 48 hrs in presence of apoptosis inhibitor z-VAD-fmk by Annexin-V-FITC/propidium iodide staining-based flow cytometric analysis (reference value: 3.13%); type: functional
[6] = system: B16-F10; experiment: Induction of apoptosis in mouse B16F10 cells assessed as early apoptosis cells at 3.125 uM incubated for 48 hrs in presence of apoptosis inhibitor z-VAD-fmk by Annexin-V-FITC/propidium iodide staining-based flow cytometric analysis (reference value: 3.83%); type: functional
[7] = system: B16-F10; experiment: Induction of cell cycle arrest in mouse B16F10 cells assessed as cell accumulation at G2 phase at 6.25 uM incubated for 48 hrs by propidium iodide staining-based flow cytometric analysis (reference value: 22.43%); type: functional
[8] = system: B16-F10; experiment: Induction of apoptosis in mouse B16F10 cells assessed as necrosis cells at 3.125 uM incubated for 48 hrs in presence of apoptosis inhibitor z-VAD-fmk by Annexin-V-FITC/propidium iodide staining-based flow cytometric analysis (reference value: 0.558%); type: functional
[9] = Inhibition of 5-LOX assessed as calcium ionophore A23187-stimulated LTB4 production preincubated for 30 mins followed by calcium ionophore A23187 addition and measured after 30 mins by ELISA
[10] = system: B16-F10; experiment: Induction of cell cycle arrest in mouse B16F10 cells assessed as cell accumulation at S phase at 25 uM incubated for 48 hrs by propidium iodide staining-based flow cytometric analysis (reference value: 14.16%); type: functional
[11] = system: B16-F10; experiment: Induction of apoptosis in mouse B16F10 cells assessed as viable cells at 6.25 uM incubated for 48 hrs by Annexin-V-FITC/propidium iodide staining-based flow cytometric analysis (reference value: 94%); type: functional; conditions: B16-F10, 48 h, read-out: Activity
Method in brief: (§1)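 F10 cells were exposed to 0, 3.125, 6.25, 12.5 or 25 µM for 48 h. Cells were stained with Annexin V/PI and read by flow cytometry. Data are mean ± SD of three independent experiments.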

[12] = system: B16-F10; experiment: Induction of apoptosis in mouse B16F10 cells assessed as early apoptosis cells at 25 uM incubated for 48 hrs by Annexin-V-FITC/propidium iodide staining-based flow cytometric analysis (reference value: 2.93%); type: functional; method in brief: as §1
[13] = system: B16-F10; experiment: Induction of apoptosis in mouse B16F10 cells assessed as late apoptosis cells at 6.25 uM incubated for 48 hrs in presence of apoptosis inhibitor z-VAD-fmk by Annexin-V-FITC/propidium iodide staining-based flow cytometric analysis (reference value: 3.13%); type: functional

**Q.** Which Activity [1] does the source give for `NS(=O)(=O)c1ccc(-n2nc(C(=O)NCCCN3CCOCC3)cc2-c2ccc(C(F)(F)F)cc2)cc1` here?
**A.** Dose-dependent effect

**Q.** And the pIC50 [2]?
**A.** 4.96

**Q.** And the Ratio IC50 [3]?
**A.** 189

**Q.** And the viability at 25 µM [4]?
**A.** 78.8%

**Q.** And the Activity [5]?
**A.** 9.1%

**Q.** And the Activity [6]?
**A.** 4.31%

**Q.** And the Activity [7]?
**A.** 31.04%

**Q.** And the Activity [8]?
**A.** 0.23%

**Q.** What about the pIC50 [9] of the same compound?
**A.** 6.17

**Q.** And the Activity [10]?
**A.** 12.87%

**Q.** And the viability at 6.25 µM [11]?
**A.** 77.2%

**Q.** And the Activity [12]?
**A.** 40.8%

**Q.** And the Activity [13]?
**A.** 5.34%
